In ChEMBL document CHEMBL1125076, “In vivo intracerebral microdialysis studies in rats of MPP+ analogues and related charged species” (1990) one finds Basal data, which are given here for ten compounds.

Assay type in all cases: functional
The species named for experiment [1] is Rattus norvegicus. In words: Percentage of basal lactate efflux before starting the drug perfusion (1 min) with average basal level 689+/-103 pmol/min.
The species named for experiment [2] is Rattus norvegicus. In words: Percentage of basal lactate efflux before starting the drug perfusion (15 min) with average basal level 689+/-103 pmol/min. The procedure, abridged: (§1)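 Rat striatal microdialysis via U-shaped cellulose-membrane cannula, Ringer perfusion. Once lactate efflux stabilized, test compound perfused as 10 mM solution in Ringer for 15–150 min. Dialysate mixed on-line with lactate dehydrogenase (5 mg/mL) and 0.5 mM NAD+ in carbonate buffer pH 9.5. NADH formed was separated by C18 HPLC (0.05 M phosphate, pH 6.8) and detected electrochemically at 650 mV. Samples injected every 5 min. Change expressed as % of basal. At least duplicate experiments.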

Experiment [3] is filed under the species Rattus norvegicus. Briefly: (§2) Percentage of basal lactate efflux before starting the drug perfusion (150 min) with average basal level 689+/-103 pmol/min. The procedure, abridged: as §1
Experiment [4] is filed under the species Rattus norvegicus. The experiment is described as §2. The source holds these as a separate data set.

The structures appear in SMILES notation.

`C[n+]1ccc(-c2ccccc2)cc1`: the Basal worked out at 210% in the experiment filed under Rattus norvegicus [1] and 280% in the experiment listed under Rattus norvegicus [2].
Take `C[n+]1ccccc1-c1ccccc1`: in the experiment filed under Rattus norvegicus [2], the Basal was determined as 160%.
As to `C[n+]1cccc2ccccc21`, the Basal stood at 200% in the experiment listed under Rattus norvegicus [3] and 190% in the experiment listed under Rattus norvegicus [2].
In the case of `Cc1ccccc1-c1cc[n+](C)cc1`, in the experiment listed under Rattus norvegicus [1], the Basal was 155%.
`Cc1ccc(-[n+]2ccc(C)cc2)cc1`: the Basal in the experiment filed under Rattus norvegicus [1] is 180%; in the experiment filed under Rattus norvegicus [2], 230%.
In the experiment filed under Rattus norvegicus [1], `Cc1cc(-c2ccccc2)cc[n+]1C` had a Basal of 200%.
The compound `C[n+]1ccc(C(C)(C)C)cc1` returned a Basal in the experiment listed under Rattus norvegicus [2] of 106%.
For the compound `C[n+]1ccc(-c2ccccc2)nc1`, the Basal in the experiment filed under Rattus norvegicus [2] is recorded as 102%.
In turn, `C[n+]1cccc(-c2ccccc2)c1` registered a Basal in the experiment listed under Rattus norvegicus [2] of 240%.
The compound `c1ccc2c(c1)CCNC2` [1,2,3,4-TETRAHYDROISOQUINOLINE] displayed a Basal in the experiment listed under Rattus norvegicus [4] of 98%.
